For experiment [1], the target named is DNA topoisomerase II (Homo sapiens) (UniProt P11388+Q02880). The experiment is described as follows: Compound was tested for inhibition against human DNA topoisomerase II. Format: protein assay. Further details: concentration or dose not given beside the values. The following applies: concentration not given here.
A short description of experiment [2]: Compound was tested for in vitro cytotoxicity in KB cells after 3 days of incubation. Type of experiment: functional. The following applies: Homo sapiens, 72 h, read-out: ED50 (the source's name). The gist of the method: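 KB human tumor cells exposed to drug for 3 days; read-out was cell number. ED50 was taken as the drug concentration giving 50% reduction in cell number. Values are marked as preliminary.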

SMILES strings stand for the structures. Converted amounts (≈) assume the structure as drawn. Bounds are passed on as bounds.

Take `CCS[C@@H]1c2cc3c(cc2[C@@H](c2cc(OC)c(O)c(OC)c2)[C@H]2C(=O)OC[C@@H]21)OCO3`: the inhibition – broadly, the drop in the measured response relative to a control, in per cent – in experiment [1] was 25%. Further, the EC50 in experiment [2] was found to be 1.1 µg/mL (≈ 2.47 µM).
Turning to `COc1cc([C@@H]2c3cc4c(cc3[C@@H](OC(=O)Cc3ccccc3)[C@H]3COC(=O)[C@H]23)OCO4)cc(OC)c1O`, the EC50 in experiment [2] was 0.00028 µg/mL (≈ 0.00054 µM).
In turn, `COc1cc([C@@H]2c3cc4c(c(O[C@@H]5O[C@@H](CO)[C@@H](O)[C@H](O)[C@@H]5O)c3C[C@H]3COC(=O)[C@@H]32)OCO4)cc(OC)c1O` gave an inhibition in experiment [1] of 25%. In addition, the EC50 in experiment [2] was determined as 1.1 µg/mL (≈ 1.96 µM).
In experiment [1], `CCCC(=O)Oc1c2c(cc3c1OCO3)[C@@H](c1cc(OC)c(O)c(OC)c1)[C@H]1C(=O)OC[C@@H]1C2` gave an inhibition of 25%. Besides, the EC50 in experiment [2] came out at 0.004 µg/mL (≈ 0.0085 µM).
Turning to `COc1cc([C@@H]2c3cc4c(cc3[C@@H](OC(=O)c3ccccc3C(=O)O)[C@H]3COC(=O)[C@H]23)OCO4)cc(OC)c1O`, the EC50 in experiment [2] was 0.8 µg/mL (≈ 1.46 µM).
Turning to `CCC(=O)O[C@@H]1c2cc3c(cc2[C@@H](c2cc(OC)c(O)c(OC)c2)[C@H]2C(=O)OC[C@@H]21)OCO3`, the inhibition in experiment [1] worked out at 0%. For the same compound, the EC50 in experiment [2] came to 1 µg/mL (≈ 2.19 µM).
`CCC(=O)Oc1c2c(cc3c1OCO3)[C@@H](c1cc(OC)c(O)c(OC)c1)[C@H]1C(=O)OC[C@@H]1C2` came in with an inhibition in experiment [1] of 25%. Further, the EC50 in experiment [2] was 0.005 µg/mL (≈ 0.011 µM).
Take `COc1cc([C@@H]2c3cc4c(c(OC(=O)Cc5ccccc5)c3C[C@H]3COC(=O)[C@@H]32)OCO4)cc(OC)c1O`: the EC50 in experiment [2] stood at 0.01 µg/mL (≈ 0.0193 µM).
The compound `COc1cc([C@@H]2c3cc4c(c(OC)c3C[C@H]3COC(=O)[C@@H]32)OCO4)cc(OC)c1O` displayed an inhibition in experiment [1] of 25%. For the same compound, the EC50 in experiment [2] came to 0.001 µg/mL (≈ 0.00241 µM).
In experiment [1], `COc1cc([C@@H]2c3cc4c(cc3[C@@H](OC)[C@H]3COC(=O)[C@H]23)OCO4)cc(OC)c1O` displayed an inhibition of 25%. Moreover, in experiment [2], the EC50 worked out at 1.1 µg/mL (≈ 2.65 µM).
Take `COc1cc([C@@H]2c3cc4c(c(OC(C)=O)c3C[C@H]3COC(=O)[C@@H]32)OCO4)cc(OC)c1O`: in experiment [1], the inhibition amounted to 0%. In experiment [2], the EC50 stood at 0.01 µg/mL (≈ 0.0226 µM).
`COc1cc([C@@H]2c3cc4c(cc3[C@@H](O)[C@H]3COC(=O)[C@H]23)OCO4)cc(OC)c1O` [4'-DEMETHYLEPIPODOPHYLLOTOXIN] came in with an inhibition in experiment [1] of 50%. Also, the EC50 in experiment [2] worked out at 0.06 µg/mL (≈ 0.15 µM).
`C/C=C\C(=O)O[C@@H]1c2cc3c(cc2[C@@H](c2cc(OC)c(O)c(OC)c2)[C@H]2C(=O)OC[C@@H]21)OCO3`: the EC50 in experiment [2] worked out at 0.9 µg/mL (≈ 1.92 µM).
`COc1cc([C@@H]2c3cc4c(c(OC(=O)OCc5ccccc5)c3C[C@H]3COC(=O)[C@@H]32)OCO4)cc(OC)c1O` had an inhibition in experiment [1] of 25%. The EC50 in experiment [2] turned out to be 0.01 µg/mL (≈ 0.0187 µM).
In experiment [1], `COc1cc([C@@H]2c3cc4c(cc3[C@@H](O[C@@H]3O[C@@H]5CO[C@@H](C)O[C@H]5[C@H](O)[C@H]3O)[C@H]3COC(=O)[C@H]23)OCO4)cc(OC)c1O` [ETOPOSIDE] registered an inhibition above 88%. For the same compound, the EC50 in experiment [2] was determined as 0.12 µg/mL (≈ 0.204 µM).
In the same order, the values of `CCO[C@@H]1c2cc3c(cc2[C@@H](c2cc(OC)c(O)c(OC)c2)[C@H]2C(=O)OC[C@@H]21)OCO3` are 25% and 1.1 µg/mL (≈ 2.57 µM).
`COc1cc([C@@H]2c3cc4c(cc3[C@@H](OC(=O)CCC(=O)O)[C@H]3COC(=O)[C@H]23)OCO4)cc(OC)c1O` gave an inhibition in experiment [1] of 0%. Also, the EC50 in experiment [2] amounted to 1 µg/mL (≈ 2 µM).
In the case of `COc1cc([C@@H]2c3cc4c(cc3[C@@H](OC(C)=O)[C@H]3COC(=O)[C@H]23)OCO4)cc(OC)c1O`, the inhibition in experiment [1] was 25%. Also, in experiment [2], the EC50 was 0.2 µg/mL (≈ 0.452 µM).
As to `COc1cc([C@@H]2c3cc4c(c(O)c3C[C@H]3COC(=O)[C@@H]32)OCO4)cc(OC)c1O`, the inhibition in experiment [1] was determined as 0%. Also, the EC50 in experiment [2] worked out at 0.09 µg/mL (≈ 0.225 µM).
In the same order, the values of `COc1cc([C@@H]2c3cc4c(c(O[C@@H]5O[C@H]6CO[C@@H](c7cccs7)O[C@H]6[C@H](O)[C@@H]5O)c3C[C@H]3COC(=O)[C@@H]32)OCO4)cc(OC)c1O` are 25% and 2 µg/mL (≈ 3.05 µM).
For `COc1cc([C@@H]2c3cc4c(c(O[C@@H]5O[C@H]6CO[C@@H](C)O[C@H]6[C@H](O)[C@@H]5O)c3C[C@H]3COC(=O)[C@@H]32)OCO4)cc(OC)c1O`, in experiment [2], the EC50 came to 2 µg/mL (≈ 3.4 µM).
The compound `COc1cc([C@@H]2c3cc4c(c(OC(=O)CCC(=O)O)c3C[C@H]3COC(=O)[C@@H]32)OCO4)cc(OC)c1O` came in with an inhibition in experiment [1] of 0%. In experiment [2], the EC50 came to 0.01 µg/mL (≈ 0.02 µM).
